Results from ChEMBL document CHEMBL1148578, “Synthesis and biological evaluation of 6-(alkyn-1-yl)furo[2,3-d]pyrimidin-2(3H)-one base and nucleoside derivatives” (J Med Chem, 2006).

Legend:
Human betaherpesvirus 5 [1] = assay: Antiviral activity against human cytomegalovirus Davis strain; format: functional, organism-based; details: Human betaherpesvirus 5, Davis
How it was run: (§1)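 Virus was removed and medium with graded compound concentrations was added, in duplicate. After 7 days at 37 °C, cells were ethanol-fixed and Giemsa-stained, and cytopathogenicity was scored microscopically.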

Human alphaherpesvirus 3 [2] = assay: Antiviral activity against Varicella-Zoster virus YS/R strain; format: functional, organism-based; details: Human alphaherpesvirus 3, YS/R
How it was run: (§2)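 HEL cell monolayers were infected with VZV (TK⁻ strains YS/R and 07/1) for 2 h. Residual virus was then removed and medium with graded compound concentrations was added, in duplicate. After 5 days at 37 °C, cells were ethanol-fixed and Giemsa-stained, and plaques were counted microscopically.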

Human alphaherpesvirus 3 [3] = assay: Antiviral activity against Varicella-Zoster virus 07/1 strain; format: functional, organism-based; details: Human alphaherpesvirus 3, 07/1; how it was run: as §2
Human betaherpesvirus 5 [4] = assay: Antiviral activity against human cytomegalovirus AD169 strain; format: functional, organism-based; details: Human betaherpesvirus 5, AD169; how it was run: as §1
HEL = assay: Cytotoxic activity against cultured human embryonic lung (HEL) cells; format: functional
How it was run: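 HEL cells were seeded at 5 × 10³/well and grown for 24 h, then exposed to graded compound concentrations for 3 days at 37 °C. MCC was the lowest concentration giving microscopically visible alteration of cell morphology.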

Human alphaherpesvirus 3 [5] = assay: Antiviral activity against Varicella-Zoster virus YS strain; format: functional, organism-based; details: Human alphaherpesvirus 3, YS

EC50 (Human betaherpesvirus 5 [1]) | EC50 (Human alphaherpesvirus 3 [2]) | EC50 (Human alphaherpesvirus 3 [3]) | EC50 (Human betaherpesvirus 5 [4]) | EC50 (Human alphaherpesvirus 3 [5]) | SMILES | CC50 (HEL) | MCC (HEL)
≥ 9.3 µM | 6.2 µM | ≥ 12 µM | 7.3 µM | > 12 µM | CCCCCCCCC#Cc1cc2cn([C@@H]3O[C@H](CO)[C@@H](O)[C@H]3O)c(=O)nc2o1 | 62 µM | 49 µM
> 175 µM | > 175 µM | > 70 µM | > 175 µM | > 175 µM | CCCCCCCCC#Cc1cc2cn(C)c(=O)nc2o1 | > 175 µM | > 175 µM
> 53 µM | 19 µM | 39 µM | > 133 µM | ≥ 39 µM | CCCCCCC#Cc1cc2cn([C@@H]3O[C@H](CO)[C@@H](O)[C@H]3O)c(=O)nc2o1 | > 133 µM | ≥ 133 µM
> 53 µM | 21 µM | 34 µM | > 53 µM | ≥ 43 µM | CCCCCCC#Cc1cc2cn([C@@H]3O[C@H](CO)[C@@H](O)[C@@H]3O)c(=O)nc2o1 | > 53 µM | 133 µM
> 4.6 µM | 3.5 µM | 4.6 µM | > 4.6 µM | > 4.6 µM | CCCCCCCCCCC#Cc1cc2cn([C@@H]3O[C@H](CO)[C@@H](O)[C@H]3O)c(=O)nc2o1 | 44 µM | 12 µM
139 µM | > 87 µM | > 87 µM | > 217 µM | 217 µM | CCCCC#Cc1cc2cn(C)c(=O)nc2o1 | > 217 µM | ≥ 217 µM
7.6 µM | 6.5 µM | > 13 µM | 7.4 µM | 2.7 µM | CCCCCCCCC#Cc1cc2cn([C@H]3C[C@H](O)[C@@H](CO)O3)c(=O)nc2o1 | 77 µM | 52 µM
> 150 µM | 90 µM | ≥ 135 µM | > 150 µM | 87 µM | CCCCC#Cc1cc2cn([C@H]3C[C@H](O)[C@@H](CO)O3)c(=O)nc2o1 | > 150 µM | > 150 µM
12 µM | 3.7 µM | 11 µM | > 12 µM | ≥ 11 µM | CCCCCCCCC#Cc1cc2cn([C@@H]3O[C@H](CO)[C@@H](O)[C@@H]3O)c(=O)nc2o1 | > 124 µM | 49 µM
> 12 µM | 5.7 µM | > 12 µM | > 12 µM | ≥ 16 µM | CCCCCCCCCCC#Cc1cc2cn([C@@H]3O[C@H](CO)[C@@H](O)[C@@H]3O)c(=O)nc2o1 | 116 µM | 46 µM
> 4.8 µM | 2.5 µM | ≥ 6 µM | > 4.8 µM | ≥ 5.7 µM | CCCCCCCCCCC#Cc1cc2cn([C@H]3C[C@H](O)[C@@H](CO)O3)c(=O)nc2o1 | 36 µM | 30 µM
> 150 µM | > 150 µM | > 150 µM | > 150 µM | > 150 µM | CCCCCCCCCCC#Cc1cc2cn(C)c(=O)nc2o1 | > 150 µM | > 150 µM
19 µM | 22 µM | 25 µM | 21 µM | 1.5 µM | CCCCCCC#Cc1cc2cn([C@H]3C[C@H](O)[C@@H](CO)O3)c(=O)nc2o1 | 138 µM | ≥ 97 µM
37 µM | 23 µM | > 77 µM | 31 µM | ≥ 89 µM | CCCCCCC#Cc1cc2cn(C)c(=O)nc2o1 | > 194 µM | 194 µM
> 144 µM | 63 µM | > 144 µM | > 144 µM | > 144 µM | CCCCC#Cc1cc2cn([C@@H]3O[C@H](CO)[C@@H](O)[C@@H]3O)c(=O)nc2o1 | > 144 µM | > 144 µM
> 144 µM | 52 µM | 144 µM | > 144 µM | ≥ 113 µM | CCCCC#Cc1cc2cn([C@@H]3O[C@H](CO)[C@@H](O)[C@H]3O)c(=O)nc2o1 | > 144 µM | > 144 µM
– | – | – | – | – | Nc1nc2c(ncn2COCCO)c(=O)[nH]1 [ACYCLOVIR] | > 889 µM | > 222 µM

SMILES | EC50 (Human betaherpesvirus 5 [1]) | EC50 (Human alphaherpesvirus 3 [2]) | EC50 (Human alphaherpesvirus 3 [3]) | EC50 (Human betaherpesvirus 5 [4]) | EC50 (Human alphaherpesvirus 3 [5]) | CC50 (HEL) | MCC (HEL)
O=c1[nH]c(=O)n([C@H]2C[C@H](O)[C@@H](CO)O2)cc1/C=C/Br [BRIVUDINE] | – | ≥ 126 µM | ≥ 99 µM | – | 0.01 µM | > 150 µM | > 150 µM
Nc1nc2c(ncn2COC(CO)CO)c(=O)[nH]1 [GANCICLOVIR] | 8.7 µM | – | – | – | – | > 197 µM | > 197 µM
